Where only a bound is given, the exact number is not on record here.

Data set [1] has as its system A-375. The experiment in a line: Phototoxicity against human A375 cells preincubated for 5 mins followed by compound washout and subsequent UV irradiation at 1.5 J/cm2 for 5 mins measured after 72 hrs by MTT assay. It counts as functional, cell-based. To be noted: A-375, light or radiation study. Summed up: (§1)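 Compounds were diluted in DMSO (0.5% final), applied in triplicate for 5 min, then washed out with PBS. After medium removal, cells were irradiated on ice for 5 min at 365 nm (1.5 J/cm²) and then kept 72 h at 37 °C. Viability was read by MTT at 540 nm and expressed relative to 0.5% DMSO controls given the same treatment. EC50 is the concentration killing 50%, as the mean ± SD of at least three experiments.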
In general terms: Tetrazolium dyes change colour on reduction, which living cells bring about.

Data set [2] in a line: Dark toxicity against human MCF7 cells preincubated for 5 mins followed by compound washout and measured after 72 hrs by MTT assay. The class given is cell-based. The gist of the method:
(§2)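 Cells were plated and allowed to attach overnight. Compounds were diluted in DMSO (0.5% final), with each concentration in triplicate, and applied for 5 min. Cells were then washed in PBS and given fresh medium. Without irradiation, cells were held 72 h at up to 50 μM. MTT (5 mg/mL stock) was added for 4 h, crystals were dissolved in SDS/HCl overnight, and absorbance was read at 540 nm. CC50 is the concentration killing 50% of cells, taken as the mean of at least three experiments.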

In data set [3] the test system is HT-29. The experiment in a line: Phototoxicity against human HT-29 cells preincubated for 5 mins followed by compound washout and subsequent UV irradiation at 1.5 J/cm2 for 5 mins measured after 72 hrs by MTT assay. The class given is functional, cell-based. To be noted: HT-29, light or radiation study. Summed up:
as §1

The nature of data set [4]: Solubility of the compound in DMSO. It counts as physicochemical.
Data set [5] relates to A-375. The experiment in a line: Phototoxicity index, ratio of CC50 for human A375 cells to EC50 for human A375 cells under UV irradiation at 1.5 J/cm2.
The nature of data set [6]: Dark toxicity against human MCF10A cells preincubated for 5 mins followed by compound washout and measured after 72 hrs by MTT assay. The class given is cell-based, MCF-10A. Summed up:
as §2

Data set [7] concerns MCF7. The experiment in a line: Phototoxicity against human MCF7 cells preincubated for 5 mins followed by compound washout and subsequent UV irradiation at 1.5 J/cm2 for 5 mins measured after 72 hrs by MTT assay. It counts as functional, cell-based. Particulars: MCF7, light or radiation study. The gist of the method: as §1
Data set [8] is described as follows: Selectivity index, ratio of EC50 for human MCF10A cells under UV irradiation at 1.5 J/cm2 to EC50 for human A375 cells under UV irradiation at 1.5 J/cm2. It counts as toxicity. Particulars: MCF10A cells versus A375 cells, read-out: Ratio EC50. Summed up:
(§3)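 SI is the EC50 under irradiation in non-tumor MCF10A cells divided by the EC50 under irradiation in the tumor line. Both were MTT read-outs 72 h after 1.5 J/cm² at 365 nm.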

Data set [9] is described as follows: Dark toxicity against human HT-29 cells preincubated for 5 mins followed by compound washout and measured after 72 hrs by MTT assay. The class given is cell-based. Summed up:
as §2

Data set [10] can be described thus: Dark toxicity against human A375 cells preincubated for 5 mins followed by compound washout and measured after 72 hrs by MTT assay. The class given is cell-based, A-375. Summed up: as §2
For another data set, the system named is MCF-10A. The experiment in a line: Phototoxicity against human MCF10A cells preincubated for 5 mins followed by compound washout and subsequent UV irradiation at 1.5 J/cm2 for 5 mins measured after 72 hrs by MTT assay. It counts as cell-based. To be noted: light or radiation study. Summed up: as §1
The test system of data set [11] is MCF7. The experiment in a line: Phototoxicity index, ratio of CC50 for human MCF7 cells to EC50 for human MCF7 cells under UV irradiation at 1.5 J/cm2.
Data set [12] can be described thus: Phototoxicity index, ratio of CC50 for human MCF10A cells to EC50 for human MCF10A cells under UV irradiation at 1.5 J/cm2. It counts as cell-based, MCF-10A. To be noted: read-out: Ratio CC50/EC50.
The nature of data set [13]: Selectivity index, ratio of EC50 for human MCF10A cells under UV irradiation at 1.5 J/cm2 to EC50 for human HT-29 cells under UV irradiation at 1.5 J/cm2. It counts as toxicity. To be noted: MCF10A cells versus HT-29 cells, read-out: Ratio EC50. Summed up:
as §3

For data set [14], the system named is HT-29. The experiment in a line: Phototoxicity index, ratio of CC50 for human HT-29 cells to EC50 for human HT-29 cells under UV irradiation at 1.5 J/cm2.
The nature of data set [15]: Selectivity index, ratio of EC50 for human MCF10A cells under UV irradiation at 1.5 J/cm2 to EC50 for human MCF7 cells under UV irradiation at 1.5 J/cm2. The class given is toxicity. To be noted: MCF10A cells versus MCF7 cells, read-out: Ratio EC50. Summed up: as §3
The subject of data set [16] is Human immunodeficiency virus 1. The experiment in a line: Antiviral activity against HIV1 3B infected in human MT4 cells assessed as decrease in viral replication by p24 ELISA. It counts as functional. To be noted: Human immunodeficiency virus 1, 3B, read-out: CIC95. (An ELISA detects its analyte on a solid surface through an enzyme-linked reagent.)

`Cc1nc2oc(-c3ccccc3)nc2c2[nH]c(=O)ccc12`: the EC50 (as a rule, the concentration that produces a half-maximal response) in the data set on A-375 [1] was 1.49 µM; in the data set with HT-29 [3], greater than 50 µM; in the data set on MCF7 [7] it was greater than 50 µM; in the data set on MCF-10A it was greater than 50 µM. For the same compound, the CC50 at 72 h in data set [2], in data set [6], in data set [9] and in data set [10] was greater than 50 µM throughout. Moreover, the solubility result in data set [4] is reported as “Soluble”. The “Ratio CC50/EC50” value in the data set on A-375 [5] is greater than 34. For the same compound, the selectivity ratio in [8] came out at 34.
In the case of `COc1cc(-c2nc3c(nc(C)c4ccc(-c5ccccc5)nc43)o2)cc(OC)c1OC`, the results for the “Ratio CC50/EC50” value in the data set with MCF7 [11], in the data set with A-375 [5] and in the data set with HT-29 [14] were greater than 8, greater than 35 and greater than 81, respectively. Also, the EC50 stood at 1.44 µM with A-375 [1], 0.62 µM in the data set with HT-29 [3], 5.94 µM in the data set with MCF7 [7] and 4.38 µM in the data set with MCF-10A. Moreover, the CC50 at 72 h in [2], in [6], in data set [9] and in [10] was greater than 50 µM each time. Also, the selectivity ratio was greater than 11 in data set [12], 7 in data set [13], 3 in [8] and 0.737 in data set [15]. For the same compound, the solubility entry in data set [4] is on record as “Soluble”.
Consider `COc1ccc(-c2nc3c(nc(C)c4ccc(C)nc43)o2)cc1`, for which the EC50 in the data set on A-375 [1] was greater than 50 µM; in the data set with HT-29 [3], 4.28 µM; with MCF7 [7] it was greater than 50 µM; in the data set on MCF-10A, greater than 50 µM. Moreover, the CC50 at 72 h in [2], in [6], in data set [9] and in [10] was greater than 50 µM each time. Also, in data set [4], the solubility result is “Soluble”. The selectivity ratio in data set [13] is greater than 12. Also, the “Ratio CC50/EC50” value in the data set on HT-29 [14] is reported as greater than 12.
On to `COc1ccccc1-c1ccc2c(C)nc3oc(-c4ccccc4)nc3c2n1`, for which the “Ratio CC50/EC50” value is recorded as greater than 38 with MCF7 [11], greater than 79 with A-375 [5] and greater than 254 in the data set on HT-29 [14]. Besides, the EC50 in the data set with A-375 [1] was 0.633 µM; with HT-29 [3], 0.197 µM; with MCF7 [7], 1.32 µM; in the data set with MCF-10A, 1.17 µM. Moreover, the CC50 at 72 h in data set [2], in [6], in [9] and in data set [10] was greater than 50 µM each time. Moreover, the selectivity ratio was greater than 43 in [12], 6 in [13], 2 in [8] and 0.884 in data set [15]. Moreover, the solubility result in data set [4] is recorded as “Soluble”.
Regarding `COc1ccc(-c2ccc3c(C)nc4c(nnn4-c4ccc(OC)cc4)c3n2)cc1`, the EC50 in the data set on A-375 [1] was 0.875 µM; with HT-29 [3] it was 1.74 µM; in the data set on MCF7 [7] it was greater than 50 µM; in the data set on MCF-10A, greater than 50 µM. Further, the CC50 at 72 h in data set [2], in [6], in data set [9] and in data set [10] was greater than 50 µM each time. In addition, the solubility result in data set [4] is on record as “Soluble”. Further, the results for the selectivity ratio in [13], in data set [8] and in data set [15] were greater than 29, 57 and greater than 1, respectively. The “Ratio CC50/EC50” value in the data set with A-375 [5] is greater than 57; with HT-29 [14] it was greater than 29.
Regarding `COc1ccc(-c2ccc3c(C)nc4c(nnn4-c4ccccc4)c3n2)cc1`, the entries for the “Ratio CC50/EC50” value with MCF7 [11], in the data set on A-375 [5] and in the data set on HT-29 [14] were greater than 1.5, greater than 5 and greater than 508, respectively. Besides, the EC50 with A-375 [1] worked out at 10.1 µM; in the data set on HT-29 [3] it was 0.099 µM; in the data set on MCF7 [7], 34 µM; in the data set with MCF-10A it was 0.099 µM. Also, the CC50 at 72 h in data set [2], in data set [6], in [9] and in data set [10] was greater than 50 µM throughout. Further, the selectivity ratio in [12] is greater than 505; in data set [13], 1.01; in [8] it was 0.009; in data set [15], 0.003. Also, the solubility result in data set [4] was “Soluble”.
Take `COc1ccccc1-c1ccc2c(C)nc3oc(-c4cc(OC)c(OC)c(OC)c4)nc3c2n1`: the results for the “Ratio CC50/EC50” value with MCF7 [11], in the data set with A-375 [5] and in the data set on HT-29 [14] were greater than 14, greater than 65 and greater than 254, respectively. The EC50 in the data set with A-375 [1] is 0.764 µM; in the data set on HT-29 [3] it was 0.197 µM; with MCF7 [7], 3.53 µM; in the data set with MCF-10A it was 1.86 µM. Moreover, the CC50 at 72 h in data set [2], in [6], in data set [9] and in [10] was greater than 50 µM in each case. The selectivity ratio in data set [12] was greater than 27; in data set [13] it was 9; in [8], 2; in data set [15], 0.527. For the same compound, in data set [4], the solubility result is listed as “Soluble”.
Take `COc1ccc(-n2nnc3c4nc(-c5ccccc5OC)ccc4c(C)nc32)cc1`: the EC50 with A-375 [1] was 1.09 µM; with HT-29 [3], greater than 50 µM; in the data set on MCF7 [7], greater than 50 µM; in the data set with MCF-10A, greater than 50 µM. Moreover, the CC50 at 72 h in data set [2], in data set [6], in data set [9] and in data set [10] was greater than 50 µM in each case. Further, the solubility result in data set [4] was “Soluble”. Moreover, the values for the selectivity ratio in data set [13], in data set [8] and in data set [15] were greater than 1, 46 and greater than 1, respectively. Further, the “Ratio CC50/EC50” value with A-375 [5] is recorded as greater than 46.
On to `Cc1ccc2c(C)nc3oc(-c4ccccc4)nc3c2n1`, for which the EC50 in the data set on A-375 [1] was greater than 50 µM; in the data set with HT-29 [3] it was 6.59 µM; in the data set with MCF7 [7], greater than 50 µM; in the data set on MCF-10A, greater than 50 µM. Moreover, the CC50 at 72 h in data set [2], in data set [6], in [9] and in [10] was greater than 50 µM throughout. Moreover, the solubility entry in data set [4] is listed as “Soluble”. In addition, the selectivity ratio in [13] was greater than 8. Further, the “Ratio CC50/EC50” value in the data set with HT-29 [14] is greater than 8.
`COc1ccc(-n2nnc3c4[nH]c(=O)ccc4c(C)nc32)cc1`: the EC50 with A-375 [1], in the data set with HT-29 [3], in the data set with MCF7 [7] and with MCF-10A was greater than 50 µM throughout. The CC50 at 72 h in data set [2], in data set [6], in data set [9] and in data set [10] was greater than 50 µM in each case. Also, the solubility entry in data set [4] is “Soluble”.
Consider `O=C(c1cc(Cc2ccccc2)cc(CN2CCCS2(=O)=O)c1)c1ncc2cccnc2c1O`, for which the IC95 in data set [16] was 0.39 µM.

Values taken from ChEMBL document CHEMBL4325899, “Synthesis and photocytotoxic activity of [1,2,3]triazolo[4,5-h][1,6]naphthyridines and [1,3]oxazolo[5,4-h][1,6]naphthyridines” (Eur J Med Chem, 2019).
